High-throughput results as filed in PubChem.
Only some compounds are listed: those with a hit (about 1.9% of all), similar ones and a draw of the others.
Runt-SMMHC FRET – inhibitors of RUNX1 Runt–CBFb-SMMHC binding, primary screen, biochemical, FRET, Cerulean-Runt, Venus-CBFb-SMMHC, uHTS. AID 1434, 2008. Cerulean-Runt/Venus-CBFb-SMMHC FRET ratio 530/480, 1 h. 0.74% of 220,000 active. inhibition, % at 20 µM;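 active means mean inhibition across duplicate retests at 20 µM reaching about 50%, limit read from the data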;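 further: 0% = DMSO wells and 100% = wells with excess untagged CBFb-SMMHC; inhibitors lower the FRET ratio by blocking Runt binding to CBFb-SMMHC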
RanGTP-Imp inh – inhibitors of RanGTP-importin-beta interaction, primary screen, biochemical, FRET, CFP-Ran, YFP-importin-beta, homogeneous | inhibition, % (no concentration beside the values) | Ran GTPase (GTP-bound) - importin-beta complex | 1.1% of 300,000 active | cell-free CFP-Ran/YFP-importin-beta FRET ratio | AID 2216, 2009;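 active means more than half of the replicate wells show a fall in the fluorescence ratio signal beyond about 16%, limit read from the data, passing the limit was not always enough; inconclusive means exactly half of the replicate wells pass the set limit; inactive means fewer than half of replicates pass the limit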;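 further: 0% = DMSO wells and 100% = Ran loaded with GDP instead of GTP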
Hck Nef HTS – inhibitors of Nef-activated human Hck kinase, primary screen, biochemical, Z-Lyte FRET, 384-well, Hck-YEEI; Tyrosine-protein kinase HCK (Homo sapiens), P08631; Recombinant Hck-YEEI plus Nef, Z-Lyte FRET kinase assay; inhibition, % at 20 µM; 0.68% of 220,000 active; AID 463187, 2010;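 active means Hck-Nef kinase inhibition above about 50%, limit read from the data; inactive means inhibition below that limit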;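 further: 0% = DMSO with Hck plus Nef and 100% = Hck alone without Nef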
Target sequence (P08631 whole entry, looked up): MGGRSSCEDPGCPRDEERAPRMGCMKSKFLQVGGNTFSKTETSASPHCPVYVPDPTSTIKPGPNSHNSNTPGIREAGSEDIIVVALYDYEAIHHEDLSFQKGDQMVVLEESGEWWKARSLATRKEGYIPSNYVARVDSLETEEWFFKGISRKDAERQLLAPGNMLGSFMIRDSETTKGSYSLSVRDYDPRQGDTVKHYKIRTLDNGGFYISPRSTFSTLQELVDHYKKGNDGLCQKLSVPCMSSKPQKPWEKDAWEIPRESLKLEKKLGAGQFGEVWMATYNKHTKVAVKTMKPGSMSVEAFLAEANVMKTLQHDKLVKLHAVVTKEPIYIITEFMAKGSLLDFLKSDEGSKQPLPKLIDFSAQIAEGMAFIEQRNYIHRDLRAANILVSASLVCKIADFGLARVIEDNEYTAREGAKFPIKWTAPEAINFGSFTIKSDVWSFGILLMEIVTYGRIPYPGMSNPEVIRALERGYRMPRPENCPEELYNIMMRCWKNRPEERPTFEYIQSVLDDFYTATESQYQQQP
Runt-CBFb FRET – inhibitors of RUNX1 Runt–CBFb binding, primary screen, biochemical, FRET, Cerulean-Runt, Venus-CBFb, uHTS | AID 1496, 2009 | inhibition, % at 20 µM | Cerulean-Runt/Venus-CBFb FRET ratio 530/480, 1 h | 0.46% of 220,000 active;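 active means inhibition over about 50% at 20 µM in the single-dose screen, limit read from the data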;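 further: 0% = DMSO wells and 100% = excess unlabeled CBFb competitor control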
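test system = Cerulean-Runt domain fusion protein, energy donor | probe or stimulus = Venus-CBFb binding partner, 100 nM | incubation = two 1 h room-temperature incubations shielded from light | detection = fluorescence energy transfer, 422 nm excitation, 530/480 nm emission | measure = loss of energy transfer signal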
Tb hexokinase – Trypanosoma brucei hexokinase 1 inhibitors, primary screen, biochemical, G6PDH-coupled NADH absorbance, MLSCN library. hexokinase 1 [Trypanosoma brucei]. recombinant TbHK1, G6PDH-coupled NADH A340. inhibition, % at 10 µM. 0.11% of 220,000 active. AID 1430, 2008;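 active means inhibition of 50% or more in the single-dose primary screen; inactive means inhibition below 50%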
Hck-Nef confirm – retest of Hck:Nef kinase inhibitor hits, confirmation, biochemical, Z-Lyte FRET, 384-well, p-Tyr peptide counterscreen; shares compounds with Hck Nef HTS; Recombinant Hck-YEEI:Nef, Z-Lyte FRET kinase assay; calls only at 10 µM; 28% of 1,300 active; AID 463188, 2010;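 active means average inhibition of at least 50%, with Z-scores no higher than 3 in both the phospho-tyrosine peptide and fluorescence counterscreens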
An asterisk follows results filed as active; i = inactive; ? = inconclusive; / = no result given; + = active, no number.

SMILES | Runt-SMMHC FRET | RanGTP-Imp inh | Hck Nef HTS | Runt-CBFb FRET | Tb hexokinase | Hck-Nef confirm
COc1cccc(/C=N/Nc2ncnc3c2[nH]c2ccc(C)cc23)c1OC | -7.2 | 7.4 | 66.2* | -11.5 | -30.9 | i
Cc1cc(=O)oc2cc(OCC(=O)N3CCN(C(=O)C4COc5ccccc5O4)CC3)c(Cl)cc12 (stereo not drawn) | / | 0.3 | / | / | / | /
O=C(/C=C/c1ccc(Br)o1)Nc1nnc(C2CC2)s1 | -0.8 | -3.4 | 57.2* | 25.2 | 3.3 | +
Cn1c(N/N=C2\CCCc3ccccc32)nc2c1c(=O)n(Cc1ccc(F)cc1)c(=O)n2C | -0.3 | 5.3 | 56.3* | -1.6 | -21.7 | i
CCn1c(C)c(C(C)=O)c(N2CCN(c3cccc(Cl)c3)CC2)nc1=S | 54.2 | 28.5* | -2.5 | -37.5 | -12.8 | /
O=C(NC1CCCCC1)C1CCC(=O)N(Cc2cccc(C(F)(F)F)c2)C1 (stereo not drawn) | / | 3.4 | / | / | / | /
O=C(NC(=S)Nc1ccc(-c2nc3ncccc3o2)cc1)c1ccccc1F | -3.5 | 0.2 | 52.3* | 0.4 | -20.7 | i
COc1ccc(N2CCN(C3CCCN(S(=O)(=O)c4ccc(C)cc4C)C3)CC2)cc1 (stereo not drawn) | / | -3.9 | / | / | / | /
CC1=C(C(=O)OCC2CCCO2)C(c2ccncc2)C2=C(CC(C)(C)CC2=O)N1 (stereo not drawn) | 86.3* | ? | 26.7 | 42.3 | -3.9 | /
COc1ccc(/C=N/NC(=O)COc2cccc3cccnc23)cc1OC | 1.9 | ? | 54.2* | -1.5 | -0.8 | i
CC(C)N1CCc2c(sc(NC(=O)c3ccc(C(=O)c4ccccc4)cc3)c2C(N)=O)C1 | / | 63.5* | / | / | / | /
Cc1ccc(OCC(=O)Nc2ccc(-c3nc4ncccc4o3)cc2)c(C)c1 | -2.6 | 0.2 | 105.6* | 0.1 | -25.4 | i
CC(=O)c1c(NCCc2ccccc2)nc(=S)n(-c2ccccc2)c1C | 2.1 | 4.2 | 1.5 | 2.9 | -1.0 | /
O=C(NCc1ccccn1)C(=O)Nc1cccc2ccccc12 | 3.4 | -1.3 | 1.5 | 0.8 | -2.5 | /
O=S(=O)(N/N=C\c1ccc(-c2ccccc2Cl)o1)c1ccccc1 | 5.6 | 5.3 | 6.0 | 6.2 | -40.0 | /
Cc1cc(-c2csc(NC(=O)c3cc4ccccc4o3)n2)c(C)n1C | -32.5 | 4.4 | 59.4* | -7.7 | -13.7 | i
Cc1cc(C)c(C(=O)Nn2c(C)nc3ccccc3c2=O)cc1C | / | -0.7 | / | / | / | /
O=C1NC2=C(C(=O)CCC2)C(c2ccccc2Cl)N1 (stereo not drawn) | / | -4.8 | / | / | / | /
Cc1ccc(CNC(=O)CCS(=O)(=O)c2ccc3c(c2)CC(C)N3C(=O)C2CC2)cc1 (stereo not drawn) | / | 1.0 | / | / | / | /
COc1ccc(N2CCN(CCNC(=O)c3ccc4c(c3)[nH]c(=S)n3c5ccccc5nc43)CC2)cc1 | -0.1 | 1.1 | 51.1* | 5.0 | -3.4 | i
Cc1cccc(NS(=O)(=O)c2ccc(Cl)cc2)n1 | / | 2.5 | / | / | / | /
Cc1ccc(NC(=O)c2c(-c3c(F)cccc3Cl)noc2C)cc1F | 6.8 | 13.4 | -6.7 | 0.5 | 5.7 | /
CN1c2ccccc2C(O)=C(C(=S)Nc2ccccc2)S1(=O)=O | 5.3 | 7.8 | 2.3 | 3.6 | -39.1 | /
CCN(c1ccc(OC)cc1)S(=O)(=O)c1ccc(-c2ccc(=O)[nH]n2)o1 | / | 0.3 | / | / | / | /
CCCn1nc(C(=O)Oc2ccc3c(C)cc(=O)oc3c2)c2ccccc2c1=O | 88.4* | 6.5 | 15.7 | 43.0 | -6.9 | /
SMILES | Runt-SMMHC FRET | RanGTP-Imp inh | Hck Nef HTS | Runt-CBFb FRET | Tb hexokinase | Hck-Nef confirm
COc1ccc(CNC(=O)CCNS(=O)(=O)c2cccc3nsnc23)cc1 | -4.2 | -2.3 | 153.6* | -0.5 | -4.9 | i
CCOC(=O)c1cnc2ccc(OCC)cc2c1N(C)Cc1ccccc1 | -9.4 | -3.2 | 12.0 | -10.3 | 21.3 | /
Clc1ccc2oc3c(Cl)ncnc3c2c1 | 4.8 | -2.1 | 1.4 | 0.8 | -3.0 | /
CCCS(=O)(=O)N1CCN(C(=O)COc2ccc(OC)cc2)CC1 | -0.7 | -4.8 | 0.5 | -0.1 | 4.4 | /
COc1ccc(S(=O)(=O)C(C#N)c2nc3ccccc3nc2N2CCC(C)CC2)cc1 (stereo not drawn) | -6.5 | 27.0* | / | -1.1 | / | /
C/C=C/C=C\C(=O)Nc1cccc(C2=NOC3(C2)C[C@@H](C(N)=O)N(C(=O)c2cc([N+](=O)[O-])cc([N+](=O)[O-])c2)C3)c1 (stereo partly drawn) | 0.9 | 0.4 | 50.3* | 2.9 | -24.8 | i
CCOC(=O)c1c(NC(=O)N/N=C/c2ccc(O)c(OC)c2)sc(C(C)=O)c1C | -6.1 | -4.8 | 60.8* | 4.8 | -21.0 | i
Cc1ccc(S(=O)(=O)N(C)C)cc1NC(=S)NCc1ccco1 | 4.7 | -1.8 | 113.0* | / | -2.4 | +
S=C(NCc1ccco1)Nc1ccccc1Cl | -5.1 | -4.1 | 94.0* | 4.0 | 6.7 | i
CCOC(=O)N1CCN(c2c(N3CCN(c4ccc(OC)cc4)CC3)c(=O)c2=O)CC1 | 4.4 | -1.9 | 0.8 | 3.0 | -11.5 | /
O=C1N/C(=N\N=C\c2ccc3ncccc3c2)SC1Cc1ccc(SC(F)F)cc1 (stereo not drawn) | -1.7 | / | 84.5* | -9.9 | -30.4 | +
CCOc1ccccc1CNC(=O)C1Cc2cc(S(=O)(=O)N3CCCCC3)ccc2N1C(C)=O (stereo not drawn) | / | -2.1 | / | / | / | /
O=C(Nc1cccc(Oc2ccc(C(=O)O)c(C(=O)O)c2)c1)c1ccc(-c2ccccc2)cc1 | -9.2 | -10.2 | 66.2* | -9.1 | 19.2 | i
CS(=O)(=O)c1ccc(NC(=O)C2CC(=O)N(c3ccc4c(c3)OCCO4)C2)cc1 (stereo not drawn) | / | 0.2 | / | / | / | /
COc1ccc(Nc2c3c(nc4ccccc24)CCC3)cc1 | / | 7.5 | / | / | / | /
CC(=NCc1ccco1)c1c(C)[nH]n(-c2nc3ccccc3s2)c1=O | -1.0 | ? | 10.4 | -1.9 | -2.0 | /
Cc1ccc(NC(=O)CN2C(=O)S/C(=C/c3ccc(O)c([N+](=O)[O-])c3)C2=O)cc1C | -21.5 | / | 64.1* | -11.1 | 23.0 | +
CCOC(=O)c1cccnc1SCc1cc(=O)n2ccccc2n1 | 0.4 | 6.7 | -1.6 | -1.8 | -29.8 | /
